# In article PMC5552238 (EBioMedicine, 2017):
# Tested on: subcutaneous Hepa1-6 liver cancers
# Assay: Subcutaneous Hepa1-6 liver cancers, 747 combined with low-dose sorafenib
# Type: in vivo, mouse
# Settings: sorafenib low dose 10 mg/kg
# Method in brief: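 Hepa1-6 cells (1.5 × 106) injected into right flank; mice randomized at ~0.5 cm tumors. Test compound given i.p. daily (0.5% HPMC/0.2% Tween), alone or with sorafenib 10 mg/kg intragastric. Volume = 1/2a × b². End-point paraffin sections stained for F4/80, Arg-1 and cleaved caspase-3 (primary overnight at 4 °C, HRP secondary 1 h at 37 °C, DAB). Sorted intratumoral CD8+ T cells analysed by qRT-PCR normalized to GAPDH/L32.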
compound,measurement,value
CNC(=O)c1cc(Oc2ccc(NC(=O)Nc3ccc(Cl)c(C(F)(F)F)c3)cc2)ccn1 [sorafenib],therapeutic effect on subcutaneous tumors,no efficacy
